Bioassay records (PubChem BioAssay)
In the library only some 12% were active in any assay of this set; here they are far more common.
Rad51 HR inh – human RAD51 strand exchange inhibitors, primary screen, biochemical, fluorescence. inhibition, % at 10 µM. DNA repair protein RAD51 homolog 1 (Homo sapiens), Q06609. AID 1385, 2008. actives 0.085% (n = 200,000). hRad51 DNA strand exchange, fluorescence dequenching;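 active = inhibition above 40% at the single screening dose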
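Test system – preformed human Rad51 ssDNA filaments · Reagent – Donor/quencher-labelled 47-bp dsDNA substrate · Incubation – 37 °C 15-min filament assembly, 30-min compound preincubation, 15-min exchange · Signal – FRET fluorescence dequenching, excitation 485 nm, emission 520 nm · Read-out – percent inhibition from fluorescence, normalised to plate control and blank means · Benchmarks – plate control and blank wells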
L major viab – Leishmania major promastigote growth inhibition, primary screen; Leishmania major promastigotes, resazurin fluorescence viability; inhibition, % at 10 µM; actives 9% (n = 200,000); AID 1063, 2008;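 note: promastigotes grown with compound for 44 hours at 28 °C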
PKD1 inh – inhibitors of human PKD1 kinase, biochemical, fluorescence polarization; AID 797, 2007; PKD1 kinase fluorescence polarization assay; actives 0.056% (n = 200,000); inhibition, % (concentration not given with the values); Serine/threonine-protein kinase D1 (Homo sapiens), Q15139
CHOP inhibitor – inhibitors of CHOP promoter induction, primary screen, cell-based, unfolded protein response, luciferase reporter | inhibition, % at 10 µM | actives 3.8% (n = 220,000) | CHO-K1 CHOP-promoter luciferase, tunicamycin-induced, 15-18 h | AID 2732, 2010;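 active = compounds that reduced the stress-induced luciferase reporter signal by more than about 70% of percent inhibition, limit read from the data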
Arbovirus inh – antivirals against arbovirus infection, primary screen, cell-based, full library, 10K replicate subset; actives 0.37% (n = 200,000); inhibition, % at 10 µM; arbovirus infection cell-based antiviral screen; in the data active = inhibition above about 30%
Wee1 stabilizer – Wee1 degradation inhibitors, primary screen, cell-based, HeLa, Wee1K328M-luciferase, luminescence | HeLa Luc-Wee1K328M stability; 100% = proteasome inhibitor MG132 effect | Wee1-like protein kinase (Homo sapiens), P30291 | actives 1.2% (n = 220,000) | AID 1321, 2008 | reporter increase, % at 5 µM;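 active = activation above the mean of all tested compounds plus 3 SD, set per screening run, cut at about 8.8% in these data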;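 note: cells exposed to compound for 20 h before luminescence read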
Target sequence (P30291 whole entry K328M): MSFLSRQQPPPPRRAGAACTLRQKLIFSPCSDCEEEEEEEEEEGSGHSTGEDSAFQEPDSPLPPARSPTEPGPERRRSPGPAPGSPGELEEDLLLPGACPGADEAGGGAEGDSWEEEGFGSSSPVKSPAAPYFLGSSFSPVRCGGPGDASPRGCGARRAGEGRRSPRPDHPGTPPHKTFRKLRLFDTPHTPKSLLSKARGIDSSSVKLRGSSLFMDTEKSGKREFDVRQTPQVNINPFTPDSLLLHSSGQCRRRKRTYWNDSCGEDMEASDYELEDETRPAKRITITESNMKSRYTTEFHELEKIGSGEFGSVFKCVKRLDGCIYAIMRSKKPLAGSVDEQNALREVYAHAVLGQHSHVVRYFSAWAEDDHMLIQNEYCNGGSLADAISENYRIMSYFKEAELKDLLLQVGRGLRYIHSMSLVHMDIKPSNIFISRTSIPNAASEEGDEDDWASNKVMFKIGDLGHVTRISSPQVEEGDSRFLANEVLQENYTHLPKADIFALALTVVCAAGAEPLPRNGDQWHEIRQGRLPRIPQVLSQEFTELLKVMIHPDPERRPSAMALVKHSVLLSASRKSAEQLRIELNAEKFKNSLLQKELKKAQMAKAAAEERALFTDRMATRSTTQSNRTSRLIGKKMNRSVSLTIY
Numbers stand for hits; . = inactive; / = not tested or not shown. Cut-off read from the data, not from the text of the source, unless noted: active = inhibition above about 50%; inactive = the rest.

SMILES | Rad51 HR inh | L major viab | PKD1 inh | CHOP inhibitor | Arbovirus inh | Wee1 stabilizer
CCCCOC(=O)Nc1ccc(S(=O)(=O)Nc2ccc([N+](=O)[O-])cc2)cc1 | . | 78 | . | . | . | .
CCOc1ccc2c(c1)C(c1ccc(C)cc1)=NNC(c1ccc(OC)cc1)=N2 | . | . | . | . | . | .
Cc1ccc(NC(=O)CN(C)C(=O)c2nn(C)c(=O)c3ccccc23)cc1 | . | / | / | . | / | .
Cc1nc(CN2CCN(Cc3nc(C(c4ccccc4)c4ccccc4)no3)CC2)cs1 | / | . | . | . | . | .
COc1ccc(N2CCc3c(C)nc4c(OC)cc(OC)cc4c32)c(OC)c1 | / | 101 | . | . | . | .
Cc1ccc(/C=C/C(=O)N2CCc3ccccc3C2)cc1 | / | . | . | 71.6 | . | .
CCC(=O)Nc1ccc(NC(=S)NC(=O)/C=C/c2ccccc2)cc1 | . | 81 | . | 92 | . | .
C/C(=N\NC(=O)c1cc(-c2ccc(C)s2)[nH]n1)c1ccco1 | . | . | . | . | . | .
CCCNC(=O)NC(=O)COC(=O)c1oc2ccc(OCC)cc2c1C | . | . | . | 72 | . | .
COc1ccc2c(c1)Sc1ccccc1N2 | . | 100 | . | . | . | .
CC(C)NC(=O)c1onc(CSc2ccc(Cl)cc2)c1C(=O)NC(C)C | . | / | / | . | / | /
CCc1ccc(C(=O)N/N=C/c2cccc3ccccc23)nc1 | / | . | . | 79.5 | . | .
CCC(C)(C)NC(=O)C(OC(=O)c1cc2sccc2n1C)c1ccc(OC)cc1 (configuration not stated) | . | . | . | 79.3 | . | .
COc1ccc(/C=C/C(=O)NC(=S)Nc2ccc(C(=O)O)cc2)cc1 | . | 69 | . | . | . | .
Cn1cccc1/C=C1\SC(=S)N(NC(=O)c2ccccc2)C1=O | . | . | . | . | . | 9.0
COc1ccc(Br)cc1S(=O)(=O)NCCN1CCOCC1 | . | . | . | . | . | .
CNc1ccc(/C=C2\CSc3ccccc3C2=O)cc1[N+](=O)[O-] | . | 99 | . | . | . | .
CC[n+]1c(C=C2C=C(C)OC(C)=C2)sc2ccccc21 | . | 100 | . | . | . | .
CCOC(=O)c1cc(=O)cc(C(=O)OCC)o1 | . | 95 | . | . | . | .
Cn1cc(CN2CCCC(C(=O)c3cccs3)C2)c(-c2cccc(Cl)c2)n1 (configuration not stated) | . | 63 | . | . | . | .
CCOc1ccc(S(=O)(=O)NCc2ccc(OC)cc2)c2cccnc12 | / | 90 | . | . | . | .
Cc1cccc(C)c1NC(=S)N1CCC(c2ccccc2)C1 (configuration not stated) | / | . | . | . | . | .
Clc1ccc(OCCN2CCCCC2)c(Cl)c1 | . | 99 | . | . | . | .
CCOc1cc(/C=N/NC(=O)Cn2nc([N+](=O)[O-])cc2C)cc(Br)c1OCc1ccccc1F | . | . | . | 78 | . | .
O=C(Nc1cc(Cl)cc(Cl)c1)c1coc(=O)c(Br)c1 | . | / | / | . | / | 14
SMILES | Rad51 HR inh | L major viab | PKD1 inh | CHOP inhibitor | Arbovirus inh | Wee1 stabilizer
COCCN(C(=O)CSc1nnc(Nc2ccccc2F)s1)c1c(N)n(Cc2ccccc2)c(=O)[nH]c1=O | . | . | . | . | . | .
CC(=O)c1cc(CN2CCN(C(C)C)C(CCO)C2)cs1 (configuration not stated) | . | . | . | . | . | .
Cc1occc1C(=O)N=Nc1c(O)[nH]c2ccc(Br)cc12 | . | . | . | . | . | .
Cc1ccc(C(=O)N[C@@H](C)CN2C3=NC[C@H](C(C)C)N3C[C@H]2Cc2ccc(O)cc2)cc1Br | . | . | . | . | . | .
COc1ccccc1N(CC(=O)NCC1CCCO1)C(=O)CNS(=O)(=O)c1ccccc1 (configuration not stated) | . | / | / | . | / | .
CSc1nccc(Oc2ccc(C#N)cc2)n1 | . | . | . | . | . | .
Cc1cnc(CN2CCc3c([nH]c4ccccc34)C2C2CCCCC2)[nH]1 (configuration not stated) | . | 54 | . | . | . | .
CSC1=NCCN1C(=O)C(C)(C)Oc1ccc(Cl)cc1 | . | . | . | / | . | .
